For five compounds, Activity results are on record in ChEMBL document CHEMBL1255555, “Parallel synthesis and anti-inflammatory activity of cyclic peptides cyclosquamosin D and Met-cherimolacyclopeptide B and their analogs” (2010).

Experiment [1] has as its system J774.A1. The experiment is described as follows: Antiinflammatory activity in mouse J774A1 cells assessed as inhibition of LPS-stimulated TNFalpha stimulation after 4 hrs by ELISA. The experiment is classed as functional, cell-based. The essentials: (§1)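 Murine macrophage J774A.1 cells in RPMI1640 with 10% heat-inactivated FBS, glutamine, pyruvate, nonessential amino acids, HEPES and 2-mercaptoethanol. Peptides, dissolved in DMSO, added for 1 h at 37 °C before LPS (0.1 µg/mL) for a further 4 or 6 h. IL-6 or TNF-α in supernatant measured by sandwich ELISA: biotinylated detection antibody, avidin-HRP, ABTS substrate, OD 405 nm.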
(In an ELISA, binding on a coated surface is turned into a signal by an enzyme label.)

The test system of experiment [2] is J774.A1. Put plainly: Antiinflammatory activity in mouse J774A1 cells assessed as inhibition of LPS-stimulated IL6 stimulation after 4 hrs by ELISA. In kind it is functional. The essentials:
as §1

SMILES strings stand for the structures. Active and inactive are the calls of the source. The calls are words filed in the database; no cut-off is given here. Residues, ends and D or L forms follow the SMILES beside them.

Take `CC[C@@H](C)[C@@H]1NC(=O)[C@@H]2CCCN2C(=O)[C@H](CC(C)C)NC(=O)[C@H](C)NC(=O)CNC(=O)[C@H]([C@@H](C)O)NC(=O)[C@H](CCC(N)=O)NC(=O)[C@@H]2CCCN2C1=O`: the outcome in the experiment on J774.A1 [1] and with J774.A1 [2] was Active.
Take `CC(C)C[C@@H]1NC(=O)[C@H](C(C)C)NC(=O)CNC(=O)[C@H](C)NC(=O)[C@@H]2CCCN2C(=O)[C@H](Cc2ccc(O)cc2)NC(=O)[C@H](Cc2ccc(O)cc2)NC(=O)[C@H](CO)NC1=O` (cyclo(AGVLSYYP)): the outcome in the experiment with J774.A1 [1] and in the experiment with J774.A1 [2] was Active.
For `CC[C@H](C)[C@@H]1NC(=O)[C@@H]2CCCN2C(=O)[C@H](CC(C)C)NC(=O)[C@H](CCSC)NC(=O)[C@H](C)NC(=O)[C@H]([C@@H](C)O)NC(=O)[C@H](CCC(N)=O)NC(=O)[C@@H]2CCCN2C1=O` (cyclo(AMLPIPQT)), the outcome with J774.A1 [1] and in the experiment with J774.A1 [2] was Active.
For `CC(C)C[C@@H]1NC(=O)[C@H](C(C)C)NC(=O)[C@H](C)NC(=O)CNC(=O)[C@@H]2CCCN2C(=O)[C@H](Cc2ccc(O)cc2)NC(=O)[C@H](Cc2ccc(O)cc2)NC(=O)[C@H](CO)NC1=O` (cyclo(AVLSYYPG)), in the experiment with J774.A1 [2], the outcome was Active.
Take `COc1ccc(C[C@@H]2NC(=O)[C@H](Cc3ccc(O)cc3)NC(=O)[C@H](CO)NC(=O)[C@H](CC(C)C)NC(=O)[C@H](C(C)C)NC(=O)CNC(=O)CNC(=O)[C@@H]3CCCN3C2=O)cc1` (cyclo(GGVLSYY(Me)P)): the result in the experiment on J774.A1 [1] was inactive. Besides, in the experiment with J774.A1 [2], the result was Active. Moreover, the Activity in the experiment with J774.A1 [2] (record 2) was determined as 25%.
